Published values pooled from the literature.
Target: Mitogen-activated protein kinase 8 (MAPK8, Homo sapiens, UniProt P45983)

effect on | technique | tested at | remaining binding [%] | SMILES
cell-free assay | competition with immobilised ligand | 0.1 µM | 98 | C[C@H](c1ccnc(Nc2nc3ccc(-c4cc(N(C)C)ncn4)cc3[nH]2)c1)N1CCN(C(=O)CC(F)(F)F)CC1
cell-free assay | competition with immobilised ligand | 10 µM | 14 | COC(=O)Nc1nc2ccc(C(=O)c3ccccc3)cc2[nH]1
binding | competition with immobilised ligand | 0.5 µM | 54 | C[C@@H]1CN(c2ccc3ncc(-c4ccc5[nH]nc(C6CC6)c5c4)n3n2)C[C@H](C)O1
binding |  | 1 µM | 67 | Cc1cnn2ncc(-c3ccnc(N(C)C)n3)c2c1
binding | competition with immobilised ligand | 1 µM | 82 | CNC(=O)[C@@H]1CC[C@@H](n2c(-c3ccc4cnccc4c3)nc3ccc(C(=O)NCc4cccc(C(N)=O)c4)cc32)C1
cell-free assay | competition with immobilised ligand | 0.1 µM | 88 | Cn1nc(C(=O)NCc2ccc(C(=O)O)cc2)cc1-c1ccc2[nH]ccc2c1
binding | competition with immobilised ligand | 1 µM | 34 | C[C@H]1CCN(c2nccc(-c3cnn4ncccc34)n2)C1
cell-free assay | competition with immobilised ligand | 1 µM | 100 | C[C@H](c1ccc(F)cc1)N(Cc1cccc(C(=O)O)c1)C(=O)c1cnc2ccccc2c1
binding |  | 1 µM | 27 | N[C@@H]1CCN(c2nccc(-c3cnn4ncccc34)n2)C1
cell-free assay | competition with immobilised ligand | 0.1 µM | 100 | Nc1c(C(=O)NCc2ccc(C(=O)NCCCC3CCCCC3)cc2)cnn1-c1ccccc1
binding | competition with immobilised ligand | 1 µM | 87 | COc1cnc(Nc2cccc(S(N)(=O)=O)c2)nc1N1CCN(c2ccccc2)CC1
binding | competition with immobilised ligand | 10 µM | 96 | N#Cc1ccccc1CSc1nnc2c(n1)[nH]c1ccccc12
cell-free assay | competition with immobilised ligand | 1 µM | 53 | CCC(=O)N[C@@H]1CC[C@H](C(=O)N(C)c2ccc(-c3nc4ccccc4o3)cc2)C1
binding | competition with immobilised ligand | 1 µM | 66 | Nc1ncc2c(n1)-c1c([nH]c3ccc(C#CC4CC4)cc13)CCCC2
binding | competition with immobilised ligand | 1 µM | 100 | CN(C)c1nccc(-c2cnn3ncccc23)n1
cell-free assay | competition with immobilised ligand | 0.1 µM | 80 | Cc1c[nH]c2nccc(Oc3c(F)cc(Nc4cc(Cl)nc(N)n4)cc3F)c12
binding | competition with immobilised ligand | 1 µM | 9.8 | O=C(NCCCN1CCOCC1)c1ccc(Nc2nccc(-c3cc4ccccc4s3)n2)cc1
binding | competition with immobilised ligand | 1 µM | 16 | O=C(NCC1CCOCC1)c1n[nH]cc1NC(=O)c1c(F)cccc1F
binding | competition with immobilised ligand | 1 µM | 100 | CN(CCCC(F)(F)F)c1nccc(-c2cnn3ncccc23)n1
cell-free assay | competition with immobilised ligand | 0.1 µM | 85 | CS(=O)(=O)N1CCCC(NC(=O)[C@H](CCC2CCCCC2)NC(=O)c2ccc(CNc3ncnc4c3nnn4-c3ccccc3)cc2)C1 (stereo partly drawn)
binding | competition with immobilised ligand | 1 µM | 0.3 | O=C(c1ccc(Nc2ncc(Cl)c(-c3ccc(Cl)s3)n2)cc1)N1CCC(N2CCCC2)CC1
binding | competition with immobilised ligand | 1 µM | 94 | CC1CCCN1c1nccc(-c2cnn3ncccc23)n1 (stereo not drawn)
binding | competition with immobilised ligand | 1 µM | 4.5 | Cc1cnc(Nc2ccc(C(=O)N3CCC(N4CCCC4)CC3)cc2)nc1-c1cc2ccccc2s1
binding | competition with immobilised ligand | 1 µM | 59 | CN(C)c1nccc(-c2cnc3ncccn23)n1
